TPT1 inh – C. albicans TPT1 enzyme inhibition; recombinant caTPT1, FP RNA substrate dephosphorylation; inhibition, % at 5 µM; actives 0.81% (n = 300,000); AID 1962;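 active means inhibition above the mean of all tested compounds plus 3 SD, set per screening campaign, cut at about 24% in these data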;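 further: plate controls were DMSO alone for no effect and ferristatin control at 100 nM for full effect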
IDE cell activ – activators of human insulin-degrading enzyme in cells. HEK cells, FAbeta-B cleavage, fluorescence polarization; 0% vehicle, 100% cell-free pure enzyme wells. actives 0.073% (n = 340,000). activation, % at 5.96 µM;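 active means activation above the mean of all tested compounds plus 3 SD, set per screening campaign, cut at about 17% in these data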
HNF4A DNA FP – change in binding of human HNF4 alpha to DNA; HNF4a-FITC DNA binding, fluorescence polarization, 1 h; activity change, % at 10 µM; P41235; actives 0.3% (n = 360,000); in the data active means activity change above about 30%, passing the limit was not always enough
Target sequence (P41235 whole entry, looked up): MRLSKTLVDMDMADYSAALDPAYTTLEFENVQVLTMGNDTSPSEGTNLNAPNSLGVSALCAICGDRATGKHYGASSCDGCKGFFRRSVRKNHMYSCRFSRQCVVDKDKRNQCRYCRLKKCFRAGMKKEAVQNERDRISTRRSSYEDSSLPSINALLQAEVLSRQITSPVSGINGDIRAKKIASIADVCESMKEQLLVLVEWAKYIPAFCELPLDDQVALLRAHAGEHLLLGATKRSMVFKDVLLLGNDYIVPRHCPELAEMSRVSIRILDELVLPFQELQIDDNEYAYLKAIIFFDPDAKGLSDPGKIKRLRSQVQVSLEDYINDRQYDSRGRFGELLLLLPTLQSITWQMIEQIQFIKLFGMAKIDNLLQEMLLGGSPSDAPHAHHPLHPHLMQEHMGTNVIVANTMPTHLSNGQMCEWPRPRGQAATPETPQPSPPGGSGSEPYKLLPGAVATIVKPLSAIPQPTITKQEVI
IDE inh – cellular human IDE inhibition. HEK cells, FAbetaB cleavage, fluorescence polarization. inhibition, % at 5.59 µM. actives 0.41% (n = 320,000). AID 434962;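 active means percent inhibition above the average of all tested compounds plus 3 SD, set per screening campaign, cut at about 16% in these data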;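 further: IDE supplied by intact live HEK cells; FP after avidin binding of uncleaved biotin substrate so inhibition keeps polarization high; 0% = DMSO wells and 100% = 60 µM reference IDE inhibitor Ii1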
CSN deneddyl inh – CSN deneddylation inhibition; Q92905; Purified CSN, SCF-Nedd8-OG deneddylation, fluorescence polarization; inhibition, % at 12.5 µM; actives 0.38% (n = 360,000); AID 651999;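 active means pattern-corrected inhibition above about 35%, with an unprinted fluorescence ratio check between 0.5 and 1.5, limit read from the data, passing the limit was not always enough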;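 further: 0% = enzyme with substrate and 100% = substrate without enzyme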
Target sequence (Q92905 whole entry, looked up, one chain of several): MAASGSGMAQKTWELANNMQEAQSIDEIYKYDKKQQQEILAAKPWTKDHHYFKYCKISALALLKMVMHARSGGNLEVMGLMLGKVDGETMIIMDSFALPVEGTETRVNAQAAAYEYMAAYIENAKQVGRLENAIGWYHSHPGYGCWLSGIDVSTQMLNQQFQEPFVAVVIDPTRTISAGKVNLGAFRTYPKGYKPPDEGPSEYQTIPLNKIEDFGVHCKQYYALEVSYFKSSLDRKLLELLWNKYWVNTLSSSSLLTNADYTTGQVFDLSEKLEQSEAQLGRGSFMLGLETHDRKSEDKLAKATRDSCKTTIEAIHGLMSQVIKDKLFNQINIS
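Material: human Csn5 produced in HEK293T cells; Input: enzyme 0.24 nM; Reagent: SCFSkp2-Nedd8OG substrate at 10 nM final; Dosing: 12.5 µM compound; Incubation: 90 min reaction at room temperature; Detection: fluorescence polarization of the substrate; Evaluation: % inhibition of substrate cleavage by Csn5; Control set: substrate-only high control, full reaction low control.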
Rpn11 block – blocks the human proteasome subunit Rpn11. O00487. human 26S proteasome, Ub4-pepOG fluorescence polarization; 20S core pre-blocked with epoxomicin. inhibition, % at 20 µM. actives 0.59% (n = 360,000);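 active means inhibition at 20 µM, scaled to each plate's controls, above about 33%, limit read from the data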
caTPT1 confirm – TPT1 (C. albicans) inhibition, confirmation; shares compounds with TPT1 inh; recombinant caTPT1, fluorescence polarization, RNase T1 coupled; inhibition, % at 5 µM; actives 74% (n = 2,400); AID 2149;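 active means inhibition above the primary screen limit, the mean inhibition of all tested compounds plus 3 SD, cut at about 25% in these data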
RNase T1 inh – counter-screen for TPT1 inhibitors: inhibitors of Aspergillus oryzae RNase T1; actives 83% (n = 2,400); inhibition, % at 5 µM; shares compounds with TPT1 inh; RNase T1 cleavage, fluorescence polarization, 1536-well;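 active means inhibition above the solvent-only control well mean plus 3 SD, limit set per screening run, cut at about 23% in these data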;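 further: plate controls were DMSO wells with enzyme for no effect and wells without RNase T1 for full effect; inhibitors block cleavage so intact labeled substrate keeps polarization high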
IDE inh confirm – cellular human IDE inhibition, confirmation. actives 51% (n = 1,200). shares compounds with IDE inh. HEK cells, FAbetaB cleavage, fluorescence polarization. inhibition, % at 5.59 µM. AID 435028;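 active means mean inhibition across triplicate wells above the cutoff set by the earlier primary insulin-degrading enzyme screen, cut at about 16% in these data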;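 further: 0% = DMSO wells and 100% = 60 µM reference IDE inhibitor Ii1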
HEK293 tox – HEK cell cytotoxicity, counter-screen for IDE inhibitors; shares compounds with IDE inh; HEK293 cytotoxicity, ATP luminescence; inhibition, % at 5.59 µM; actives 28% (n = 1,200); AID 449730; in the data active means inhibition above about 22%;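 further: 0% = vehicle wells and 100% = reference cytotoxic drug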
Active calls of the source: *; · = not tested or not shown; ! = not active in a repeat. A selection: hits, their analogues and other compounds. The true share with any hit is near 1.7%.

SMILES | TPT1 inh | IDE cell activ | HNF4A DNA FP | IDE inh | CSN deneddyl inh | Rpn11 block | caTPT1 confirm | RNase T1 inh | others
CCCCn1c(=O)c(C=Nc2cc([N+](=O)[O-])ccc2OC)c(O)n(CCCCl)c1=O | 73.6* | -1.9 | 7.7 | 2.1 | 4.9 | 13.8 | 53.4* | 66.7*
O=c1[nH]c(=S)n(-c2ccc(Br)cc2)c(O)c1C=Nc1ccc(N2CCOCC2)cc1 | -33.8 | -3.7 | 6.7 | 2.0 | -4.1 | -119.5 | · | ·
O=C1NC(=O)N(c2ccccc2)C(=O)/C1=C\C=C\c1ccccc1 | 11.4 | · | -3.0 | -0.3 | 0.7 | -0.8 | · | ·
CC(C)n1c(=O)c(C=Nc2ccc(S(N)(=O)=O)cc2)c(O)n(Cc2ccco2)c1=O | 42.4* | 5.2 | 4.9 | 13.8 | 4.6 | 27.9 | 12.4 | 19.7
Cc1ccc(N=Cc2c(O)n(-c3ccc(C)cc3)c(=O)[nH]c2=O)cc1 | 1.8 | -5.4 | 0.5 | -1.5 | -3.2 | 2.5 | · | ·
Cc1ccc(N2C(=O)NC(=O)/C(=C/C=C/c3ccco3)C2=O)cc1 | 27.6* | -10.9 | 7.4 | 8.4 | 31.2 | 39.2 | 35.0* | 52.4*
Cc1cc(C)c(C)c(C(O)(C(=O)O)c2ccccc2)c1 (stereo not drawn) | · | · | 0.2 | · | -4.1 | -3.8 | · | ·
COc1ccc(OC)c(N=Cc2c(O)n(Cc3ccccc3)c(=S)[nH]c2=O)c1 | 5.0 | 4.3 | 11.4 | -2.4 | 13.8 | 33.8 | · | ·
CCOC(=O)[C@]12Cc3cc(C)ccc3[C@H]1N(C)C(=O)c1cc(OC)ccc12 | · | · | -5.5 | · | -3.7 | · | · | ·
CCOC(=O)[C@]12Cc3cc(Cl)ccc3[C@H]1N(C(C)C)C(=O)c1ccccc12 | · | · | 3.9 | · | 6.4 | · | · | ·
Cc1cc(C)cc(-n2c(O)c(C=Nc3ccc(N4CCOCC4)cc3)c(=O)[nH]c2=S)c1 | 35.3* | 5.6 | -1.1 | -1.9 | 11.9 | 30.4 | 57.4* | 72.5*
O=C1NCN(c2ccccc2)C12CCN(C(c1ccccc1)c1nnnn1C1CCCC1)CC2 (stereo not drawn) | · | · | -2.9 | · | -0.4 | 0.2 | · | ·
Cc1cc(C)c(-n2c(O)c(/C=N/NC(=O)c3ccncc3)c(=O)[nH]c2=O)c(C)c1 | 24.1* | · | 7.4 | 3.3 | 5.5 | 27.3 | 28.6* | 39.5*
Cc1ccccc1-n1c(O)c(/C=N/c2nccs2)c(=O)[nH]c1=O | 28.2*! | 2.6 | 2.8 | 1.2 | -1.6 | 7.0 | 17.8 | 26.4*
CC(C)n1c(=O)c(C=Nc2cccc([N+](=O)[O-])c2)c(O)n(CCc2ccccc2)c1=O | 42.8* | -4.8 | 3.3 | 1.7 | 8.2 | 15.8 | 14.0 | 19.1
CC(C)(C)c1cc(C=C(C#N)C#N)cc(C(C)(C)C)c1O | 60.8* | 2.0 | 12.0 | 3.0 | 9.0 | 38.8 | 82.3* | 89.6*
N#Cc1c(/N=C/c2ccc(O)cc2O)sc2c1C1CCN2CC1 | 65.0* | -14.6 | 40.4* | 7.2 | 33.2 | 38.3 | 106.3* | 107.3*
N=c1sccn1Cc1ccccc1F | · | -3.1 | -2.0 | · | -1.6 | 4.2 | · | ·
CC(c1ccccc1)[n+]1ccccc1 (stereo not drawn) | -0.3 | -1.3 | 5.5 | -0.8 | 0.1 | -4.4 | · | ·
CCN(CC)c1ccc(N=Cc2c(O)n(-c3ccc(Cl)cc3)c(=O)[nH]c2=O)cc1 | 27.0* | 0.5 | 45.4 | 4.8 | 48.7 | · | 57.8* | 71.9*
O=C(O)Cn1cc(/C=C2\C(=O)NC(=O)N(c3ccc(Br)cc3)C2=O)c2ccccc21 | 37.3* | -6.5 | -4.1 | -0.3 | -2.3 | 24.0 | 40.8* | 51.4*
CCC(C)c1cnc(CC(C)C)c(=O)n1O (stereo not drawn) | · | · | 6.1 | · | -3.2 | -4.5 | · | ·
CNS(=O)(=O)c1ccc(N=Cc2c(O)n(-c3cccc(C)c3)c(=O)[nH]c2=O)cc1 | 25.7* | -1.9 | 1.8 | 7.6 | 17.1 | 2.8 | 13.6 | 24.0*
O=C1Nc2ccccc2/C1=C/c1nc2ccccc2c(=O)n1-c1ccc(O)cc1 | -0.5 | 1.4 | 0.1 | -5.3 | -0.6 | -6.8 | · | ·
Cc1ccc(-n2c(O)c(C=Nc3ccc(S(=O)(=O)N(C)C)cc3)c(=O)[nH]c2=O)cc1 | 26.1* | -9.4 | -3.5 | 0.7 | 9.4 | 3.7 | 8.6 | 13.7
SMILES | TPT1 inh | IDE cell activ | HNF4A DNA FP | IDE inh | CSN deneddyl inh | Rpn11 block | caTPT1 confirm | RNase T1 inh | others
CCC1CCCCN1CC(=O)c1ccc(OC(F)F)cc1 (stereo not drawn) | 1.4 | -4.9 | -2.9 | 4.6 | 2.3 | 1.0 | · | ·
CCOC(=O)[C@]12Cc3ccc4ccccc4c3[C@H]1N(Cc1ccccc1)C(=O)c1ccccc12 | · | · | 2.3 | · | 1.2 | · | · | ·
CCN1C(=O)C(=Cc2ccc(C)s2)C(=O)N(CC)C1=S | 31.4* | -4.3 | 4.3 | -2.0 | 16.6 | · | 8.8 | 12.8
O=c1[nH]c(=O)n(-c2cccc(Cl)c2)c(O)c1/C=N/c1ccccn1 | 30.0* | 6.1 | 10.7 | 9.3 | 2.5 | 9.9 | 18.3 | 24.2*
CCN(CC)c1ccc(N=Cc2c(O)n(-c3ccc(OC)cc3)c(=O)[nH]c2=O)cc1 | 56.2* | -1.4 | 6.4 | -2.9 | -37.4 | -80.0 | -27.4 | -17.5
C=CCN1C(=O)NC(=O)/C(=C/c2ccoc2)C1=O | 105.6* | -11.1 | -2.9 | 19.1* | 16.6 | -23.3 | 9.9 | 17.0 | IDE inh confirm=10.4;HEK293 tox=7.6
Cc1ccc(OC(=O)N(C)C[C@@H]2OCc3cnnn3CCCC(=O)N([C@@H](C)CO)C[C@@H]2C)cc1 | · | · | 1.6 | · | 1.5 | -4.4 | · | ·
O=C1NC(=O)N(c2ccc(Br)cc2)C(=O)/C1=C/c1ccsc1 | 30.2* | -5.5 | 5.5 | -1.1 | 12.8 | 16.2 | 14.4 | 20.1
O=C1NC(=O)N(c2ccccc2F)C(=O)/C1=C/c1cn(CC(=O)N2CCOCC2)c2ccccc12 | 28.4* | · | · | 2.1 | · | · | 9.9 | 21.4
O=c1[nH]c(=S)n(-c2ccccc2F)c(O)c1C=Nc1ccc(N2CCOCC2)cc1 | 33.0* | 1.0 | 1.7 | -0.8 | 1.1 | 10.3 | 46.8* | 60.0*
CNS(=O)(=O)c1ccc(N=Cc2c(O)n(-c3ccccc3)c(=O)[nH]c2=O)cc1 | 28.0* | 0.0 | -0.3 | 3.4 | 6.8 | 3.2 | 16.8 | 25.1*
CSCCC(c1nnnn1C(C)(C)C)N1CCC2(CC1)C(=O)NCN2c1ccccc1 (stereo not drawn) | · | · | 1.6 | · | -2.0 | -7.3 | · | ·
CCOC(=O)c1c(/N=C/C2C(=O)NC(=S)NC2=O)sc2c1CCC2 | 112.8* | · | 94.1 | 9.0 | 14.2 | · | 19.7 | 33.4*

Compound activity from PubChem BioAssay.
